# Hits are enriched below; roughly 2.6% of the tested compounds scored in any of these assays.
# INS-1E GSIS act = GLuc luminescence reporter in INS-1E cells, primary screen for activators of glucose-dependent secretion of insulin; AID 743287; INS-1E GLuc reporter insulin secretion, 2-3 h; activation, % at 16.6 µM; 370,000 compounds, 0.61% hits;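 active = lowest replicate activation of at least 40%, so every replicate reaches that level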
# E-sel inducer = E-selectin induction on HUVECs | activation, % at 7.58 µM | P16581 | AID 686992 | 260,000 compounds, 0.37% hits | HUVEC E-selectin immunofluorescence imaging; normalized: neutral wells 0, TNF-alpha wells 100;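 active = mean E-selectin-positive cell signal at least 10% of the positive control, reached in at least 60% of replicates, without over 20% cell loss; inconclusive = no rule given, readout overlaps actives, possibly toxicity-flagged; inactive = the rest, including those meeting only one limit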
#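 Assay system: HUVEC, human umbilical vein endothelial cells / Amount: 3,000 HUVEC/well / Controls: TNF-alpha positive control, DMSO neutral control / Compound dosing: single concentration / Medium: EGM-2 over gelatin coat / Evaluation: percent E-selectin-positive cells / Signal: immunofluorescence imaging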
# ERAP1 inh = ERAP1 (human) enzyme inhibition; Q9NZ08; 340,000 compounds, 0.15% hits; recombinant ERAP1, Leu-AMC fluorescence, 60 min; inhibition, % at 10.7 µM;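 active = mean replicate inhibition of at least 30%, or all replicates individually reaching that 30% level; inactive = mean below 30% and not every replicate reaching it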
# Target sequence (Q9NZ08 whole entry, looked up): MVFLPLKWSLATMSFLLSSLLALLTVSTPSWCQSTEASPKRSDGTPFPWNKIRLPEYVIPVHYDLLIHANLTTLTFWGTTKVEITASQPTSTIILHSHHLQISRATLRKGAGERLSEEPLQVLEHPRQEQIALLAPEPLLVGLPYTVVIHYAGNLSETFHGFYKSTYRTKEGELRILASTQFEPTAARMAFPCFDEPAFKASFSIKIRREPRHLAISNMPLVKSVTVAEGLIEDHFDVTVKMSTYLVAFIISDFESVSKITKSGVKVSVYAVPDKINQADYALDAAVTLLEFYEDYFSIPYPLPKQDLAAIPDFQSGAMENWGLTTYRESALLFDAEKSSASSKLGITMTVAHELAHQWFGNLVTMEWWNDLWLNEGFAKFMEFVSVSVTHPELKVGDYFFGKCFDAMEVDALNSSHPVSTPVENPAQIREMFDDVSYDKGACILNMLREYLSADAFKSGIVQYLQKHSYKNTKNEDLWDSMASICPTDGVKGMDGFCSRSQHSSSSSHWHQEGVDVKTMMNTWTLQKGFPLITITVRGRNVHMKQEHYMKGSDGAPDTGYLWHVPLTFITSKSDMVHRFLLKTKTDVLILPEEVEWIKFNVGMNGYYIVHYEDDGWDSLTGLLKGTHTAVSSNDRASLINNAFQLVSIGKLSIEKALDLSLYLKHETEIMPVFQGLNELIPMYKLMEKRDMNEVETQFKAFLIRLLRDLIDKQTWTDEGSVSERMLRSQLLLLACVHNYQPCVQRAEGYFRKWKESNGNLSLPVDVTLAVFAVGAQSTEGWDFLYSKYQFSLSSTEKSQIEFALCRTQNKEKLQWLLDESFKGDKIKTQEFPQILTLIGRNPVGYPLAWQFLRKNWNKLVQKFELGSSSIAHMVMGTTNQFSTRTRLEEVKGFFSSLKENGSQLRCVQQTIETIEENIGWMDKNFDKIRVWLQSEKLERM
# DENV2 CPE rescue = protects cells from dengue virus 2 cytopathic effect. DENV2-infected cells, cytopathic effect rescue, plate reader. CPE inhibition, % at 9.99 µM. 350,000 compounds, 1.7% hits. AID 651640; in the data active = CPE inhibition above about 20%, passing the limit was not always enough; inconclusive = no clear call, values can overlap the other calls; tested in BHK-21 cells
# miR122 inh = blocks miR-122 activity in Huh7 sensor cells; Huh7 miR-122 Renilla luciferase sensor, 48 h; neutral wells = 0, positive control = 100; activation (reporter increase), % at 12.5 µM; 340,000 compounds, 0.3% hits;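 active = mean replicate activation score at least 90 and every replicate individually at or above 90; inconclusive = only one of the two criteria met; inactive = neither criterion met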;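 also: higher luciferase means less miR-122 activity so hits act as miR-122 inhibitors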
# F508del corr = correctors of CFTR F508del function in bronchial epithelial cells; CFBE cells, YFP halide quenching; stimulated with forskolin plus potentiator P3; % fluorescence drop versus neutral controls; AID 720511; activity (quench increase), % at 7.58 µM; 350,000 compounds, 0.36% hits;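 active = mean added fluorescence quench of at least 8% versus neutral control, with both replicates also reaching 8%; inconclusive = only one of the mean or replicate conditions met; inactive = mean below 8% and not both replicates reaching 8%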;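 also: cells transiently co-express mutant CFTR-F508del with the halide-sensitive YFP; corrector assay measuring rescue of mutant channel to the surface after 24 h compound exposure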
# A number is an active result; - = inactive; ? = inconclusive; . = not tested or not shown.
SMILES,INS-1E GSIS act,E-sel inducer,ERAP1 inh,DENV2 CPE rescue,miR122 inh,F508del corr
COc1ccc(O)c(/C=N/NC(=O)c2cccc(N3CCCC3=O)c2)c1,-,-,-,-,-,-
CCN1[C@H](C(=O)NC2CCC2)[C@@H](CO)[C@@H]2Cn3c(ccc(-c4ccc(OC)cc4)c3=O)[C@@H]21,-,-,-,-,-,-
C[C@@H]1CN([C@@H](C)CO)C(=O)Cc2cc(NC(=O)CCCCCC(=O)Nc3ccccc3N)ccc2O[C@H]1CN(C)Cc1ccc(C(F)(F)F)cc1,-,-,-,50,-,-
Cc1ccc(NC(=O)c2ccccc2-c2ccccc2C(=O)O)cc1C,45,.,-,-,-,-
O=C(CSc1cnc2ccccc2n1)c1ccc(F)cc1,-,.,-,33,-,-
O=C(NCc1ccco1)c1ccc2c(=O)n(CCC3=CCCCC3)c(=O)[nH]c2c1,68,.,.,.,-,.
Nc1ccc(C(=O)N/N=C/c2sc(N3CCOCC3)nc2-c2ccccc2)cc1,-,-,-,-,.,.
O=C(C[C@@H]1CC[C@@H]2[C@H](COC[C@H](O)CN2C(=O)c2ccc3c(c2)OCO3)O1)NCCN1CCCC1,-,-,-,31,.,-
OC[C@H]1Nc2ccc(-c3cccc(F)c3)cc2[C@@H]2[C@H]1CCN2Cc1ccc(F)cc1,-,-,-,48,-,-
CC1CCN(C(=O)c2cccc(S(=O)(=O)N3CCN(c4ccccc4)CC3)c2)CC1,42,-,-,-,.,-
Cc1noc(C)c1S(=O)(=O)Nc1ccc2c(c1)C(=O)N([C@@H](C)CO)C[C@H](C)[C@H](CN(C)C(=O)CCCN(C)C)OCCCC[C@H](C)O2,-,-,.,73,-,-
Cc1noc(C)c1S(=O)(=O)Nc1ccc2c(c1)C(=O)N([C@@H](C)CO)C[C@H](C)[C@@H](CN(C)C(=O)Nc1ccccc1)OCCCC[C@@H](C)O2,-,-,-,-,-,-
C[C@@H]1CN([C@@H](C)CO)C(=O)c2cc(NC(=O)Nc3ccc(F)cc3)ccc2O[C@@H]1CN(C)Cc1ccncc1,-,-,-,-,-,-
O=C(C1CC1)N1CC[C@H]2[C@H](CO)Nc3ccc(-c4ccc(F)cc4)cc3[C@H]21,-,-,-,-,-,-
C[C@@H]1CCCCO[C@@H](CN(C)C(=O)Nc2ccc3c(c2)OCO3)[C@H](C)CN([C@@H](C)CO)C(=O)c2cc(NS(=O)(=O)c3ccc(F)cc3)ccc2O1,-,-,.,-,-,-
COc1cc2c(cc1OC)-c1cc(NCc3ccccn3)nc(=O)n1CC2,63,.,.,.,-,.
COc1ccccc1C#Cc1ccc2c(c1)O[C@H](CN(C)Cc1ccccc1)[C@H](C)CN([C@@H](C)CO)S2(=O)=O,-,-,-,-,-,-
Cc1ccc(-c2ccc3c(c2)O[C@@H](CN(C)Cc2cncnc2)[C@@H](C)CN([C@@H](C)CO)S3(=O)=O)cc1,-,-,.,-,-,-
Cc1noc(C)c1S(=O)(=O)Nc1ccc2c(c1)C(=O)N([C@H](C)CO)C[C@H](C)[C@@H](CN(C)C(=O)NC(C)C)OCCCC[C@H](C)O2,-,.,-,24,-,-
Cc1noc(C)c1S(=O)(=O)Nc1ccc2c(c1)C(=O)N([C@H](C)CO)C[C@H](C)[C@H](CN(C)C(=O)Nc1ccccc1)OCCCC[C@@H](C)O2,-,-,-,89,-,-
COc1cccc(NC(=O)N[C@@H]2C=C[C@@H](CC(=O)Nc3ccc(-c4ccccc4)cc3)O[C@H]2CO)c1,-,-,-,-,.,-
CN(C)CCCNC(=O)[C@H]1[C@H](CO)[C@H]2Cn3c(ccc(-c4cccc(F)c4)c3=O)[C@H]2N1C,-,-,.,-,-,-
O=C(C[C@H]1CC[C@H]2[C@@H](COC[C@H](O)CN2C(=O)Nc2ccccc2)O1)NC1Cc2ccccc2C1,-,-,-,-,-,-
CC(C)(O)C#Cc1ccc([C@H]2[C@@H](CO)N3CCCCN(S(C)(=O)=O)C[C@H]23)cc1,-,-,.,.,-,-
CCCn1c(N)c(C(=O)CN(C)CC(=O)Nc2cc(C)ccc2C)c(=O)[nH]c1=O,-,-,-,51,-,-
SMILES,INS-1E GSIS act,E-sel inducer,ERAP1 inh,DENV2 CPE rescue,miR122 inh,F508del corr
C[C@@H]1CN([C@@H](C)CO)C(=O)c2cc(NC(=O)Nc3ccccc3)ccc2O[C@H]1CN(C)C(=O)Nc1ccccc1,-,-,-,-,-,-
CCOc1ccc2c(c1)C(C)=CC(C)(C)N2S(=O)(=O)c1ccc(F)cc1,-,.,-,-,-,10
Cc1cc(C)nc(NN=C2CCCC2)n1,-,-,.,.,.,.
CN1CC(c2ccccc2Cl)C2(COc3ccccc3C2=O)C12C(=O)Nc1ccccc12 (stereo unspecified),.,.,.,.,116.5,.
CCC(=O)N1CC[C@H]2[C@H](CO)Nc3ccc(-c4ccccc4)cc3[C@H]21,-,-,-,-,-,-
CC(C)CC#Cc1ccc2c(c1)O[C@H](CN(C)Cc1ccncc1)[C@H](C)CN([C@@H](C)CO)S2(=O)=O,-,108,-,-,-,-
O=C(NN1CCCCC1)c1cnn2c(C(F)F)cc(-c3ccccc3)nc12,-,.,-,-,.,-
CCOc1ccc(CCNC(=O)CCC(=O)c2cccs2)cc1OCC,95.2,-,-,-,.,-
COc1ccc(S(=O)(=O)Nc2ccc(S(=O)(=O)N3CCOCC3)cc2)cc1,.,.,.,.,159.8,.
C[C@@H]1CN([C@H](C)CO)C(=O)c2cc(NC(=O)c3ccncc3)ccc2O[C@@H](C)CCCCO[C@@H]1CN(C)S(=O)(=O)c1ccccc1,-,.,-,-,-,-
O=C(C1CCOCC1)N1CC2(C1)[C@H](c1ccccc1)[C@@H](CO)N2Cc1ccc(Cl)cc1,-,-,-,29,.,-
CCCCc1cn(C[C@H](Cc2ccccc2)NC(=O)N[C@H](CO)CCc2oc(C(C)=O)c(C(=O)OC)c2C(=O)OC)nn1,.,.,-,22,.,-
